pIC50: −log10 of the molar value. Activity calls are given as the source filed them. The calls are words filed in the database; no cut-off is given here.
How the values were obtained:
[1] = target: T1, Tyrosine-protein phosphatase non-receptor type 1 (Homo sapiens) (UniProt P18031); test: (§1) Inhibition of PTP1B (1 to 298 residues) (unknown origin) using DifMUP as substrate preincubated for 30 mins followed by substrate addition and measured after 30 mins by fluorescence assay
T1 sequence (whole entry): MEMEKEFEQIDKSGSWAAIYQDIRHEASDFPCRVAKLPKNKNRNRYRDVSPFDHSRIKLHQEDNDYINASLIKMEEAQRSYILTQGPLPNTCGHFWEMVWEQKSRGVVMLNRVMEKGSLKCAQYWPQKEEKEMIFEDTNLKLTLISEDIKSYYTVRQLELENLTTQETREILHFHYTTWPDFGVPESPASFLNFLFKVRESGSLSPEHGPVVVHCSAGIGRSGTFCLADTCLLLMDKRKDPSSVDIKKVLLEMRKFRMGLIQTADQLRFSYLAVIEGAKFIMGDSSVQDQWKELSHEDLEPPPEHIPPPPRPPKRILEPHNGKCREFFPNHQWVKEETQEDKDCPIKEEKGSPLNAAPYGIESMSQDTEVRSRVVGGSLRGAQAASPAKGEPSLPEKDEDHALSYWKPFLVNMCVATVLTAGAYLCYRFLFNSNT
Procedure, shortened: (§2)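 PTP1B catalytic domain (aa 1–298, 5 nM final) preincubated with compound (diluted in DMSO) 30 min at RT in the dark. DifMUP (30 μM final) added, 30 min at RT. Stopped with H2O2 (0.5% final), 30 min RT. Fluorescence read at Ex 360/Em 450 nm. Buffer: 50 mM citrate pH 6.0, 100 mM NaCl, 1 mM EDTA, 0.1 mM DTT, 0.01% Brij35.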

[2] = Effect on fluorescence read out during PTP1B enzymatic reaction compound treated post enzyme-substrate reaction and susequent H2O2-mediated enzyme deactivation
Procedure, shortened: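 Read-out counter assay. PTP1B (aa 1–298) turned over DifMUP first, then the enzyme was deactivated with H2O2 and compound added. A drop in fluorescence (Ex 360/Em 450 nm) marks interference with the read-out. Concentration–response format.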

[3] = target: T2, Tyrosine-protein phosphatase non-receptor type 1 (Homo sapiens, UniProt P18031); test: as §1; procedure, shortened: as §2
T2 sequence (P18031 whole entry): T1 sequence (whole entry)

[4] = Self-aggregating behavior of compound at 32 to 500 uM by 1D-1H NMR method; format: physicochemical
Procedure, shortened: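 Self-association check by 1D 1H NMR. Dilution series from 500 to 32 μM compound in 5 mM TRIS pH 7.4, 50 mM NaCl, 5% DMSO-d6. Concentration-dependent shifts of aromatic resonances were monitored.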

[5] = target: T2, Tyrosine-protein phosphatase non-receptor type 1; test: Competitive inhibition of PTP1B (1 to 298 residues) (unknown origin) using 30 uM DifMUP as substrate preincubated for 30 mins followed by substrate addition and measured after 30 mins by fluorescence assay; procedure, shortened: as §2
[6] = target: T1, Tyrosine-protein phosphatase non-receptor type 1 (Homo sapiens); test: Reversible inhibition of PTP1B (1 to 298 residues) (unknown origin) using 10 fold excess DifMUP as substrate preincubated for 30 mins followed by substrate addition and measured after 30 mins by fluorescence assay
[7] = target: T2, Tyrosine-protein phosphatase non-receptor type 1; test: Competitive inhibition of PTP1B (1 to 298 residues) (unknown origin) using 60 uM DifMUP as substrate preincubated for 30 mins followed by substrate addition and measured after 30 mins by fluorescence assay
Procedure, shortened: (§3)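 PTP1B aa 1–298 (5 nM final) preincubated with compound 30 min at RT in the dark, then DifMUP added, 30 min at RT. Stopped with 0.5% final H2O2, 30 min. Fluorescence read at Ex 360/Em 450 nm. Buffer: citrate pH 6.0, NaCl, EDTA, DTT, Brij35.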

[8] = Intrinsic redox activity of compound after 60 mins in presence of resazurin/DTT
[9] = target: T2, Tyrosine-protein phosphatase non-receptor type 1; test: Competitive inhibition of PTP1B (1 to 298 residues) (unknown origin) using 15 uM DifMUP as substrate preincubated for 30 mins followed by substrate addition and measured after 30 mins by fluorescence assay; procedure, shortened: as §3

Row | SMILES | inhibition [1] | Activity [2] | pIC50 [3] | also measured
1 | CC(=O)Oc1c(C)c(C)c2c(c1C)CC[C@@](C)(CCC[C@H](C)CCC[C@H](C)CCCC(C)C)O2 | inactive |  |  | 
2 | O=C(O)C(=O)Nc1sc2c(c1C(=O)O)CCNC2 |  | inactive |  | 
3 | Cc1c(C)c2c(c(C)c1O)CC[C@@](C)(CCC[C@H](C)CCC[C@H](C)CCCC(C)C)O2 | inactive |  |  | 
4 | Cc1c(C)c2c(c(C)c1OC(=O)CCC(=O)O)CCC(C)(C)O2 | inactive |  |  | 
5 | CN(C)c1ccc2nc3ccc(=[N+](C)C)cc-3sc2c1 | Active |  |  | 
6 | COc1ccc2cc3[n+](cc2c1OC)CCc1cc2c(cc1-3)OCO2 [BERBERINE] |  | Active | 4.17 | Activity [4]: Active
7 | Cc1c(C)c2c(c(C)c1OC(=O)CCC(=O)O)CC[C@@](C)(CCC[C@H](C)CCC[C@H](C)CCCC(C)C)O2 [(+)-ALPHA-TOCOPHERYL SUCCINATE] |  | inactive | 4.70 | pIC50 [5]: 4.41; inhibition [6]: Active; pIC50 [7]: 4.34; Activity [8]: inactive; pIC50 [9]: 4.60
8 | COc1cc2c(cc1OC)-c1cc3ccc(OC)c(OC)c3c[n+]1CC2 [PALMITINE] |  | Active | 3.63 | 

Reference: ChEMBL document CHEMBL4261523, “PAIN-less identification and evaluation of small molecule inhibitors against protein tyrosine phosphatase 1B” (Medchemcomm, 2017)
